The values below come from PMC3830715 (Biochemistry, 2013).

The target in data set [1] is T1, WT PDK1 PH domain (Homo sapiens, UniProt O15530).
T1 sequence (O15530 459-550 limits assumed): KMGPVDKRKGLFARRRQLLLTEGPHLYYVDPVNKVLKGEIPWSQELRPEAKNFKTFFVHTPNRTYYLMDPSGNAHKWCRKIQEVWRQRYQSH
The data set is classed as binding. The settings on record: read-out: KD(IP6); free WT PH domain in solution, 25 °C, physiological buffer. The gist of the method: (§1)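 Free PH domain, purified from Sf9 cells, was titrated with IP₆ in solution at 25 °C. The buffer was HEPES pH 7.4 with 140 mM KCl, 15 mM NaCl, 0.5 mM MgCl₂ and 10 mM DTT. Intrinsic Trp fluorescence was read at ex 284 nm / em 335 nm, slits 1/8 nm. K_DI came from a nonlinear least squares fit assuming homogeneous binding sites.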

The target in data set [2] is T2, T513E PDK1 PH domain (Homo sapiens, UniProt O15530, T513E).
T2 sequence (O15530 459-550 T513E limits assumed): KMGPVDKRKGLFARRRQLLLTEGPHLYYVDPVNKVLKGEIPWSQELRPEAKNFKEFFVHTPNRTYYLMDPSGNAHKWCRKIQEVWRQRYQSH
The data set is classed as binding. Conditions: read-out: KD(IP6); free T513E PH domain in solution, 25 °C, physiological buffer. An outline of the steps: as §1

Data set [3] concerns the target T1, WT PDK1 PH domain. The data set is classed as binding.
In data set [4] the target is T1, WT PDK1 PH domain. Format: binding. The gist of the method:
(§2)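 PH domain (1 μM, from Sf9 cells) was rapidly mixed by stopped flow with plasma membrane-like SUVs (600 μM total lipid, 6 μM accessible PIP₃). Final concentrations were 0.5 μM protein and 3 μM PIP₃, at 25 °C in HEPES pH 7.4 buffer with 10 mM DTT. Trp-to-dansyl-PE FRET was monitored, and a single-exponential fit gave k_on(app). k_off was estimated from the measured K_D and k_on.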
This is another data set of the same source.

Data set [5] addresses T2, T513E PDK1 PH domain. Format: binding. An outline of the steps: as §2
Data set [6] deals with WT and T513E PDK1 PH domains. The data set is classed as binding, human. The settings on record: PC/PS/PIP3 74/24/2 supported bilayer (dioleoyl PIP3), SE n = 3.
Data set [7] concerns the molecule itself. The data set is described as follows: single molecule TIRFM brightness analysis.

For `O=P(O)(O)OC1C(OP(=O)(O)O)C(OP(=O)(O)O)C(OP(=O)(O)O)C(OP(=O)(O)O)C1OP(=O)(O)O` (centres unmarked) [IP6, Inositol 1,2,3,4,5,6-hexakisphosphate], the Kd (in general, the constant that tells how readily two partners part at equilibrium) at WT PDK1 PH domain [1] came to 9 ± 3 µM; at T513E PDK1 PH domain [2], 30 ± 11 µM. Moreover, the membrane-bound protein displaced result on WT PDK1 PH domain [3] (1 mM IP6, WT PH domain on PIP3 target membranes) is “less than 5%”.

Regarding `O=P(O)(O)OC1[C@H](O)[C@H](OP(=O)(O)O)C(OP(=O)(O)O)[C@H](OP(=O)(O)O)[C@H]1O` (some centres unmarked) [IP4, inositol 1,3,4,5-tetrakis(phosphate)], the “higher affinity for IP4 than for IP6” value at WT PDK1 PH domain [3] (WT PH domain) turned out to be 80 fold.

Turning to `CCCCCCCCCCCCCCCC(=O)OC[C@H](COP(=O)(O)OC1[C@H](O)[C@H](OP(=O)(O)O)C(OP(=O)(O)O)[C@H](OP(=O)(O)O)[C@H]1O)OC(=O)CCCCCCCCCCCCCCC` (some centres unmarked) [PIP3, 1,2-dipalmitoylphosphatidylinositol 3,4,5-trisphosphate], at WT PDK1 PH domain [3] (plasma membrane-like bilayers), the “greater PIP3 membrane affinity of dimeric WT relative to monomeric T513E” value worked out at 35 fold. Further, the “kon (app)” value on WT PDK1 PH domain [4] (WT PH domain 0.5 μM, 3 μM accessible PIP3, 25 °C) came to 1.6 ± 0.1 µM⁻¹ s⁻¹; on T513E PDK1 PH domain [5] (T513E PH domain 0.5 μM, 3 μM accessible PIP3, 25 °C), 2.5 ± 0.1 µM⁻¹ s⁻¹. In addition, the “koff (calc)” value on WT PDK1 PH domain [4] (WT PH domain, estimated from measured KD and kon) is 0.3 ± 0.2 ms ^−1; at T513E PDK1 PH domain [5] (T513E PH domain, estimated from measured KD and kon), 18 ± 5 ms ^−1. Besides, the “higher concentration of T513E PH domain needed relative to WT for same density of membrane-associated single particles (lower affinity for target PIP3 bilayer)” value in data set [6] turned out to be 9.7 ± 1.9 fold.

B1: human WT PDK1 PH domain, AF555-labeled (domain or fragment, UniProt O15530 409-556, looked up)
chain: GSNIEQYIHDLDSNSFELDLQFSEDEKRLLLEKQAGGNPWHQFVENNLILKMGPVDKRKGLFARRRQLLLTEGPHLYYVDPVNKVLKGEIPWSQELRPEAKNFKTFFVHTPNRTYYLMDPSGNAHKWCRKIQEVWRQRYQSHPDAAVQ
modifications: Alexa Fluor 555 on the N-terminal Sfp labeling tag (enzymatic labeling, up to ~50% labeling efficiency)
With B1, the stoichiometry N (usually the number of molecules, sites or subunits per partner or assembly) in data set [7] turned out to be 2.
